Results pooled from the literature.
Cell line: HT-29

| Compound | effect on | technique | time | IC50 |
| --- | --- | --- | --- | --- |
| CC(=O)O[C@H]1C(=O)[C@@]2(C)[C@H]([C@H](OC(=O)c3ccccc3)[C@]3(O)C[C@H](OC(=O)[C@H](O)[C@@H](NC(=O)c4ccccc4)c4ccccc4)C(C)=C1C3(C)C)[C@]1(OC(C)=O)CO[C@@H]1C[C@@H]2O | cell growth or viability |  |  | 0.0006 µM |
| COc1ccc2c(c1)/C(=N/NC(=O)c1cc3ccccc3[nH]1)C(=O)N2 | cell growth or viability |  |  | > 30 µM |
| COc1ccc(-c2cc3nccn3c(Nc3ncccc3C(N)=O)n2)cc1OC | IL-8 release |  | 24 h | > 2.56 µM |
| C#Cc1cccc(Nc2ncnc3cc(OCCOC)c(OCCOC)cc23)c1 | cell growth or viability | MTT |  | 0.07 µM |
| COc1ccc2c(c1)/C(=N/NC(=O)c1cc3ccccc3[nH]1)C(=O)N2C | cell growth or viability |  |  | 5.73 µM |
| C#C[C@@]1(O)[C@@H](COP(=O)(O)OC[C@H]2O[C@@H](n3cc(F)c(=O)[nH]c3=O)C[C@@H]2O)O[C@@H](n2ccc(N)nc2=O)[C@@H]1O | cell growth or viability | SRB | 72 h | 0.0054 µM |
| COc1ccc(C(=O)O[C@@H]2CN3Cc4c(cc5c(c4OC)OCO5)[C@@]24C=C[C@H](OC)C[C@@H]34)cc1 | cell growth or viability | WST-1 |  | > 10 µM |
| CC(=O)c1ccc(N=Nc2c(C(=O)O)cc(O)c(O)c2O)cc1 | cell growth or viability | MTT |  | 14.6 µM |
| C#Cc1cc(Nc2nccc(Oc3ccc(NC(=O)Nc4cc(C(C)(C)C)nn4-c4ccc(C)cc4)c4ccccc34)n2)cc(C(=O)NCCOCCOCCOC)c1 | IL-8 release |  | 24 h | 0.0018 µM |
| CN1C(=O)/C(=N\NC(=O)c2cc3ccccc3[nH]2)c2ccccc21 | cell growth or viability |  |  | 12.9 µM |
| NCC(=O)Nc1ccc(-n2nc(C(F)(F)F)cc2-c2ccc3c(c2)Nc2ccccc2S3)cc1 | cell growth or viability | MTT | 24 h | 6.2 µg/mL |
| CCC[C@H](Nc1nc(-c2ccc(NC(=O)NCC)c(OC)c2)ncc1C)c1cccnc1 | cell growth or viability | fluorescence | 72 h | 0.0393 µM |
| C#C[C@@]1(O)[C@@H](CO)O[C@@H](n2ccc(N)nc2=O)[C@@H]1O | cell growth or viability | SRB | 72 h | 0.0094 µM |
| COc1cc(Nc2nccc(-c3cnn4nc(OC)ccc34)n2)cc(C(F)(F)F)c1 | cell growth or viability | ATP luminescence |  | 0.33 µM |
| O=C(O)/C=C/c1ccc(O)cc1 | cell growth or viability | MTT |  | > 50 µM |
| CC(=O)O[C@H]1C(=O)[C@@]2(C)[C@H]([C@H](OC(=O)c3ccccc3)[C@]3(O)C[C@H](OC(=O)[C@H](O)[C@@H](NC(=O)c4ccccc4)c4ccccc4)C(C)=C1C3(C)C)[C@]1(OC(C)=O)CO[C@@H]1C[C@@H]2O | cell growth or viability | fluorescence | 72 h | 0.0035 µM |
| COc1c(C)c(OS(=O)(=O)c2ccc3ccccc3c2)c(C)c(OS(=O)(=O)c2ccc3ccccc3c2)c1C(=O)/C=C/c1ccccc1 | cell growth or viability | SRB | 72 h | > 50 µM |
| NCC(=O)Nc1ccc(-n2nc(C(F)(F)F)cc2-c2ccc3c(ccc4ccccc43)c2)cc1 | cell growth or viability | MTT | 24 h | 3.6 µg/mL |
| O=C1Nc2ccc(Cl)cc2/C1=N/NC(=O)c1cc2ccccc2[nH]1 | cell growth or viability |  |  | > 30 µM |
| CC(=O)c1cccc(N=Nc2c(C(=O)O)cc(O)c(O)c2O)c1 | cell growth or viability | MTT |  | 10.2 µM |
| COc1ccc(C(=O)O[C@@H]2CN3Cc4c(cc5c(c4OC)OCO5)[C@@]24C=C[C@H](OC)C[C@@H]34)cc1OC | cell growth or viability | WST-1 |  | > 10 µM |
| CCN(CC)CCNC(=O)c1c(C)[nH]c(/C=C2\C(=O)Nc3ccc(F)cc32)c1C | cell growth or viability |  |  | 10.1 µM |
| CCCCCCCCCCCC(=O)Oc1c(C)c(O)c(C(=O)/C=C/c2ccccc2)c(OC)c1C | cell growth or viability | SRB | 72 h | > 50 µM |
| F[B-](F)(F)F.[Fe+3].c1cc[cH-]c1.c1cc[cH-]c1 | cell growth or viability | MTT |  | 180 µM |
| CC(C)n1c(/C=C/C(O)CC(O)CC(=O)O)c(-c2ccc(F)cc2)c2ccccc21 (stereo not shown) | cell growth or viability | SRB | 72 h | 1.67 µg/mL |
| C1CCCC1.C1CCCC1.[Cl][W][Cl] | cell growth or viability | MTT |  | 10000 µM |
| CC[C@H](C)C(=O)O[C@H]1C[C@@H](C)C=C2C=C[C@H](C)[C@H](CC[C@@H]3C[C@@H](O)CC(=O)O3)[C@H]21 | cell growth or viability | SRB | 72 h | 7.26 µg/mL |
| O=C1Nc2ccc(F)cc2/C1=N/NC(=O)c1cc2ccccc2[nH]1 | cell growth or viability |  |  | > 30 µM |
